{"source": "ChEMBL document CHEMBL4765328", "about": "(Eur J Med Chem, 2020)", "key": {"HL-60 [1]": {"system": "HL-60", "assay": "Antiproliferative activity against human HL-60 cells assessed as inhibition of cell growth", "format": "functional, cell-based", "summary_of_the_method": "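Growth inhibition of cancer cell lines read from dose-response curves; IC50 as mean ± SEM of at least three independent experiments.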"}, "[2]": {"assay": "Cytotoxicity against human PBL assessed as inhibition of cell growth", "format": "cell-based", "details": "peripheral blood lymphocytes (PBL)", "summary_of_the_method": "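Peripheral blood lymphocytes from healthy donors, tested either unstimulated or stimulated with PHA; DMSO ≤0.25% final. Values are mean ± SEM of three separate experiments.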"}, "[3]": {"assay": "Inhibition of bovine brain tubulin polymerisation preincubated with compound followed by GTP addition and measured after 20 mins by turbidimetry based spectrophotometric method", "format": "tissue-based, Bos taurus", "summary_of_the_method": "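Bovine brain tubulin (10 µM) in glutamate buffer, preincubated with varying compound concentrations at 30 °C, then cooled to 0 °C. GTP added to 0.4 mM final, then warmed to 30 °C in a recording spectrophotometer. Assembly followed by turbidity at 350 nm.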"}, "Bos taurus": {"species_on_record": "Bos taurus", "assay": "Inhibition of [3H]colchicine binding to bovine brain tubulin at 5 uM relative to control", "summary_of_the_method": "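[3H]colchicine binding to purified tubulin, with tubulin at 0.5 µM and colchicine at 5 µM. Compounds tested at 5 and 0.5 µM. CA-4 was run in contemporaneous experiments for comparison.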"}, "HeLa [4]": {"system": "HeLa", "assay": "Induction of microtubule network depolymerization in human HeLa cells assessed as appearance of disorganised microtubules at 100 nM after 24 hrs by immunofluorescence staining based confocal microscopic analysis", "format": "cell-based", "summary_of_the_method": "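HeLa cells treated 24 h at 10, 50 or 100 nM. They were then fixed in cold 4% formaldehyde for 15 min and stained with anti-β-tubulin for 2 h at room temperature. Alexa 488 secondary and DAPI counterstain followed; imaged by confocal microscopy at 20X.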"}, "HeLa [5]": {"system": "HeLa", "assay": "Induction of cell cycle arrest in human HeLa cells assessed as accumulation at G2/M phase at 10 nM after 24 hrs by PI staining based flow cytometric analysis", "format": "functional", "summary_of_the_method": "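HeLa cells treated 24 h, then fixed in cold 70% ethanol. They were lysed with 0.1% Triton X-100 plus RNase A and stained with PI for flow cytometric DNA content. Means ± SEM of two independent experiments.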"}, "HeLa [6]": {"system": "HeLa", "assay": "Induction of cell cycle arrest at G2/M phase in human HeLa cells assessed as increase in cyclin B1 expression after 24 to 48 hrs by Western blot analysis", "format": "functional, cell-based", "details": "dose 10-50 nM, time 24-48 hrs", "summary_of_the_method": "(§1)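 HeLa cells treated 24 or 48 h, then washed in cold PBS and lysed in 0.1% Triton X-100/RNase A at 0 °C. Lysates were cleared at 15,000 x g. 10 µg protein was run on SDS-PAGE and blotted to PVDF, blocked in 5% BSA, and probed 2 h at room temperature with primary antibodies. HRP secondary and ECL detection followed; β-actin reprobe served as loading control.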"}, "HeLa [7]": {"system": "HeLa", "assay": "Induction of apoptosis in human HeLa cells assessed as viable cells at 10 nM measured after 24 hrs by Annexin V-FITC/propidium iodide staining based flow cytometry (reference value: 89.57 %)", "format": "functional", "details": "read-out: Activity"}, "HeLa [8]": {"system": "HeLa", "assay": "Induction of apoptosis in human HeLa cells assessed as early apoptotic cells at 10 nM measured after 24 hrs by Annexin V-FITC/propidium iodide staining based flow cytometry (reference value: 2.1 %)", "format": "functional"}, "HeLa [9]": {"system": "HeLa", "assay": "Induction of apoptosis in human HeLa cells assessed as late apoptotic cells at 10 nM measured after 24 hrs by Annexin V-FITC/propidium iodide staining based flow cytometry (reference value: 6.07 %)", "format": "functional"}, "HeLa [10]": {"system": "HeLa", "assay": "Induction of apoptosis in human HeLa cells assessed as necrotic cells at 10 nM measured after 48 hrs by Annexin V-FITC/propidium iodide staining based flow cytometry (reference value: 2.26 %)", "format": "functional"}, "HeLa [11]": {"system": "HeLa", "assay": "Induction of mitochondrial membrane potential loss in human HeLa cells assessed as cells with depolarized mitochondrial membrane at 10 nM after 48 hrs by JC-1 dye-based flow cytometric analysis (reference value: 5.7 %)", "format": "functional"}, "HeLa [12]": {"system": "HeLa", "assay": "Induction of mitochondrial membrane potential loss in human HeLa cells assessed as cells with polarized mitochondrial membrane at 10 nM after 24 hrs by JC-1 dye-based flow cytometric analysis (reference value: 94.3 %)", "format": "functional"}, "HeLa [13]": {"system": "HeLa", "assay": "Induction of apoptosis in human HeLa cells assessed as increase in PARP cleavage at 10 nM after 24 hrs by Western blot analysis", "format": "functional, cell-based", "summary_of_the_method": "as §1"}, "HeLa [14]": {"system": "HeLa", "assay": "Induction of apoptosis in human HeLa cells assessed as reduction in mcl-1 protein expression at 10 nM after 24 hrs by Western blot analysis", "format": "functional, cell-based"}, "HUVEC [15]": {"system": "HUVEC", "assay": "Antivascular activity against HUVEC assessed as effect on segment length in preformed capillary like tube network at 10 nM incubated for 1 hr by imaging analysis", "format": "functional, cell-based", "details": "Homo sapiens", "summary_of_the_method": "(§2)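 HUVECs used at passages 1–6 in M200 with low-serum growth supplement. 6 x 10^4 cells seeded on gelled Matrigel (37 °C, 30 min) and left 6 h to form tubes. Preformed networks then treated 1 h at 10 or 100 nM and photographed at five fields per well. Image analysis gave segment length, mesh area and number, covered area and branch points; three independent experiments.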"}, "HUVEC [16]": {"system": "HUVEC", "assay": "Antivascular activity against HUVEC assessed as effect on meshes area in preformed capillary like tube network at 10 nM incubated for 1 hr by imaging analysis", "format": "functional, cell-based", "details": "Homo sapiens", "summary_of_the_method": "as §2"}, "[17]": {"assay": "Antitumor activity mouse E0771 cells implanted in C57BL/6 mouse assessed as reduction tumor mass at 5 mg/kg, ip administered every other day relative to control", "format": "functional, EO771", "design": "scale not given: the % may be the effect or the level left", "summary_of_the_method": "(§3)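 Seven-week-old female C57BL/6 mice received 4 x 10^5 E0771 cells orthotopically in the mammary fat pad and were randomized once tumors were palpable. Dosing was ip every other day at 5 or 15 mg/kg, with DMSO vehicle in 100 µL. Caliper volume was V=(D×d²)/2, and tumor weight was taken at endpoint; n=5/group. Analysis used two-way ANOVA with Bonferroni.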"}, "EO771": {"system": "EO771", "assay": "Antitumor activity against mouse E0771 cells implanted in ip dosed C57BL/6 mouse assessed as reduction tumor growth administered every other day", "format": "functional, organism-based", "details": "dose 5-15 mg/kg", "summary_of_the_method": "as §3"}, "HL-60 [18]": {"system": "HL-60", "assay": "Potency index, ratio […] for human HL-60 cells assessed as inhibition of cell growth", "format": "functional"}, "Jurkat": {"system": "Jurkat", "assay": "Potency index, ratio of CA-4 IC50 to compound IC50 for human Jurkat cells assessed as inhibition of cell growth", "format": "functional"}, "Daoy": {"system": "Daoy", "assay": "Potency index, ratio of CA-4 IC50 to compound IC50 for human Daoy cells assessed as inhibition of cell growth", "format": "functional"}}, "note": "Activity calls are given as the source filed them. No cut-off for these calls is given here.", "data": [{"smiles": "CCOc1ccc2c(C(=O)c3cc(OC)c(OC)c(OC)c3)c(N)oc2c1", "values": [{"measurement": "IC50", "setting": "HL-60 [1]", "value": 2.7, "unit": "nM"}, {"measurement": "GI50", "setting": "[2]", "value": 8.7, "unit": "µM"}, {"measurement": "IC50", "setting": "[3]", "value": 370, "unit": "nM"}, {"measurement": "inhibition", "setting": "Bos taurus", "value": 99, "unit": "%"}, {"measurement": "Activity", "setting": "HeLa [4]", "value": "Active"}, {"measurement": "Activity", "setting": "HeLa [5]", "value": "Active"}, {"measurement": "Activity", "setting": "HeLa [6]", "value": "Dose-dependent effect"}, {"measurement": "viability at 0.01 µM", "setting": "HeLa [7]", "value": 64.5, "unit": "%"}, {"measurement": "Activity", "setting": "HeLa [8]", "value": 6.72, "unit": "%"}, {"measurement": "Activity", "setting": "HeLa [9]", "value": 14.05, "unit": "%"}, {"measurement": "Activity", "setting": "HeLa [10]", "value": 21.63, "unit": "%"}, {"measurement": "Activity", "setting": "HeLa [11]", "value": 54.7, "unit": "%"}, {"measurement": "Activity", "setting": "HeLa [12]", "value": 75.7, "unit": "%"}, {"measurement": "Activity", "setting": "HeLa [13]", "value": "Active"}, {"measurement": "Activity", "setting": "HeLa [14]", "value": "Active"}, {"measurement": "Activity", "setting": "HUVEC [15]", "value": "Active"}, {"measurement": "Activity", "setting": "HUVEC [16]", "value": "Active"}, {"measurement": "Activity", "setting": "[17]", "value": 16.9, "unit": "%"}, {"measurement": "Activity", "setting": "EO771", "value": "Dose-dependent effect"}, {"measurement": "Ratio IC50", "setting": "HL-60 [18]", "value": 3}, {"measurement": "Ratio IC50", "setting": "Jurkat", "value": 3}, {"measurement": "Ratio IC50", "setting": "Daoy", "value": 2460}]}]}
